Laboratory results taken from ChEMBL document CHEMBL1158452, “Na+ currents in cardioprotection: better to be late” (J Med Chem, 2009).
Activity calls are given as the source filed them. The calls are words filed in the database; no cut-off is given here.

Key:
[1] = biological target: T1, Sodium channel protein type 5 subunit alpha (Homo sapiens, UniProt Q14524); test: Inhibition of human Nav1.5 channel expressed in HEK293 cells assessed as blockade of veratridine-induced late inward sodium current elicited at -30 mV from holding potential -90 mV at 10 uM by patch clamp method; type: cell-based
T1 sequence (Q14524 whole entry): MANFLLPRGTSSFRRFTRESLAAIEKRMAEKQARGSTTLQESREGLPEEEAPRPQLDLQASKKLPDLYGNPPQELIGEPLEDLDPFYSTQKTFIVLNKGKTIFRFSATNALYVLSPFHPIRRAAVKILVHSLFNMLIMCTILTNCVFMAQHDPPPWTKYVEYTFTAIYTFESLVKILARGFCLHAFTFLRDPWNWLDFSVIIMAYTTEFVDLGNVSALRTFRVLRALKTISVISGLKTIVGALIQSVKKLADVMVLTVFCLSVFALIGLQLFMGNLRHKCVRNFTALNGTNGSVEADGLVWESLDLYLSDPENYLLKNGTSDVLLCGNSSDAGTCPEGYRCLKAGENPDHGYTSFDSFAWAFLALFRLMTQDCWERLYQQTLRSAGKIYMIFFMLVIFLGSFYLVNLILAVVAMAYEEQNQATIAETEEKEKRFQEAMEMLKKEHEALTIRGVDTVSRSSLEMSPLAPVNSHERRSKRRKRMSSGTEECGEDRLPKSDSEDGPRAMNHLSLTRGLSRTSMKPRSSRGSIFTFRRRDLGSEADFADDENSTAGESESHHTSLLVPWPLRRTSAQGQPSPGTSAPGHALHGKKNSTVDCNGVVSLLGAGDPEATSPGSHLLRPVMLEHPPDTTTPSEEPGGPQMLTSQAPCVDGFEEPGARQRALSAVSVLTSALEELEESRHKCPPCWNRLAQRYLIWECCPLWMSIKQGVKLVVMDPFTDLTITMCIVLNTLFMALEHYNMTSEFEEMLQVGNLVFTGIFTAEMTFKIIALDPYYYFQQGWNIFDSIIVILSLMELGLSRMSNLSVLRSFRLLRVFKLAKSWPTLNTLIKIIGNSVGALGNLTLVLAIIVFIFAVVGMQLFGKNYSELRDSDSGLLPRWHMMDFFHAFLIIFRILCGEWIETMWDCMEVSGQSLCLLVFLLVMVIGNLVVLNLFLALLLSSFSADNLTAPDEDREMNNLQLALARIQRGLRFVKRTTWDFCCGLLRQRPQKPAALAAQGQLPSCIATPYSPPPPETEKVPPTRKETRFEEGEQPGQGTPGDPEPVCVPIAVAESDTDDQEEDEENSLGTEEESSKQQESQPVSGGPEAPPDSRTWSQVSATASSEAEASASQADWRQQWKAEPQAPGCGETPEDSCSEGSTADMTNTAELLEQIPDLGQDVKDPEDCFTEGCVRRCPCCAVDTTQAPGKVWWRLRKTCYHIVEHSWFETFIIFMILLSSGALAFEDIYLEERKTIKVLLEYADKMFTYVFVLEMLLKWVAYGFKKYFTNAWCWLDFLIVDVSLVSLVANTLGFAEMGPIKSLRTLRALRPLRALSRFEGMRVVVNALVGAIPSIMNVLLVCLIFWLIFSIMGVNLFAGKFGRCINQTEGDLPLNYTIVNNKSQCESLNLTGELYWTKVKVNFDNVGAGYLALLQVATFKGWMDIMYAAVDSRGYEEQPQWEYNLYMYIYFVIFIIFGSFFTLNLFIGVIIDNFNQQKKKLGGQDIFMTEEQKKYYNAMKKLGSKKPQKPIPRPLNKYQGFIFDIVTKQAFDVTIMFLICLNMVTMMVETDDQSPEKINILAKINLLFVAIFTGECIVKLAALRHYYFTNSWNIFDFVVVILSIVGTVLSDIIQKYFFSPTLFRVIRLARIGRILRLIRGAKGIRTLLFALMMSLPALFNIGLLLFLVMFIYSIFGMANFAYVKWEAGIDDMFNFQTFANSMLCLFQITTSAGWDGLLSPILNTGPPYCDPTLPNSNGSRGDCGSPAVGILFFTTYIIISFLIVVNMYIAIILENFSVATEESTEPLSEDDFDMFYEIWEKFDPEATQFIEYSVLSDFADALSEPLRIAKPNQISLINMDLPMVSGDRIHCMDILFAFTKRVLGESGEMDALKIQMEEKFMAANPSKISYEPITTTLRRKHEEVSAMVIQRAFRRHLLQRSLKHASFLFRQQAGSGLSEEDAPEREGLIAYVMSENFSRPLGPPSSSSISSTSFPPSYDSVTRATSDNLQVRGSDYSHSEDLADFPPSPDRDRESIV
In short: (§1)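 HEK293 cells expressing hNaV1.5, room temperature (19-22 °C). Pipette (mmol): NaCl 10, CsCl 110, CaCl2 1, HEPES 10, EGTA 10, Mg-ATP 5, glucose 10, pH 7.3; bath: NaCl 30, CsCl 100, MgCl2 2, CaCl2 2, HEPES 10, glucose 5, pH 7.4. Veratridine 40 μM; 350 ms pulses to -30 mV at 0.2 Hz; late INa = mean current over last 10 ms; DMSO final 0.1%.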

[2] = biological target: T1, Sodium channel protein type 5 subunit alpha; test: Inhibition of human Nav1.5 channel expressed in HEK293 cells assessed as blockade of veratridine-induced late inward sodium current elicited at -30 mV from holding potential -110 mV at 10 uM by patch clamp method; type: cell-based; in short: as §1
[3] = tested on: Cardiac atrium; conditions: Rattus norvegicus, Wistar, 1 uM
[4] = tested on: Heart; test: Cardioprotective activity in Langendorff-perfused guinea pig heart assessed as inhibition of global ischemia-induced diastolic contracture at 1 uM; type: functional; conditions: Cavia porcellus
In short: (§2)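 Female Hartley guinea pig hearts, Langendorff-perfused at constant 800 mm H2O with modified Krebs (pH 7.4, 95% O2/5% CO2), 37 °C, LV latex balloon. After 45-60 min equilibration, compound or vehicle perfused 15 min, then 50 min global normothermic ischemia and 60 min reperfusion; one concentration per heart. LVDP, end-diastolic pressure, heart rate, dP/dt, coronary flow recorded.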

[5] = species: Sus scrofa; test: Cardioprotective activity in […] Landrace pig assessed enhancement of Na+ current; type: functional, organism-based
[6] = tested on: Heart; test: Cardiovascular activity in Langendorff-perfused guinea pig heart assessed as change in coronary vascular resistance at 1 uM; type: functional, Cavia porcellus; in short: as §2
[7] = species: Sus scrofa; test: Cardioprotective activity against myocardial ischemia-reperfusion in Landrace pig heart assessed as prevention of post reperfusion injury after 48 hrs; type: functional, tissue-based
In short: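 Anaesthetised male Landrace pigs (18-25 kg); LCX occluded 60 min, reperfused 48 h. Compound i.v. bolus 10 min pre-ischemia plus infusion through occlusion and first 30 min reperfusion. Evans blue delineates area at risk, TTC (0.1%) stains viable tissue; 10 mm LV slices imaged; necrosis expressed as % of area at risk. Means ± SEM; ANOVA with Dunnett's test.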

[8] = tested on: Heart; test: Cardiovascular activity in Langendorff-perfused guinea pig heart assessed as change in heart rate at 1 uM; type: functional, Cavia porcellus; in short: as §2
[9] = tested on: Sus scrofa; test: Cardioprotective activity in […] Landrace pig heart assessed as change in blood flow administered iv 60 mins before ischemia followed by 48 hrs of reperfusion; type: functional, organism-based
[10] = tested on: Heart; test: Cardiovascular activity in Langendorff-perfused guinea pig heart assessed as change in left ventricular developed pressure at 1 uM; type: functional, Cavia porcellus; in short: as §2
[11] = tested on: Plasma; test: Cardioprotective activity in […] Landrace pig assessed decrease in troponin 1 plasma level administered iv 60 mins before ischemia measured after 6 hrs of reperfusion; type: functional, organism-based; conditions: Sus scrofa
[12] = tested on: Sus scrofa; test: Cardioprotective activity in […] Landrace pig heart assessed as change collateral circulation administered iv 60 mins before ischemia followed by 48 hrs of reperfusion; type: functional, organism-based
[13] = Cardioprotective activity in […] Landrace pig heart assessed decrease in myocardial infarct size […]; type: functional, Sus scrofa; parameters: scale not given: the % may be the effect or the level left
[14] = Cardioprotective activity in […] Landrace pig heart assessed decrease in myocardial infarct volume […] followed by 30 mins of reperfusion; type: functional, Sus scrofa; parameters: scale not given: the % may be the effect or the level left

Structure (SMILES)	inhibition at 10 µM [1] [%]	inhibition at 10 µM [2] [%]	inhibition at 1 µM [4] [%]	also measured
C[C@@H](CN[C@@H]1COc2ccccc2SC1)CSc1cccc2cc[nH]c12	8	8		
NC1=N[C@H](O)[C@H]2[C@H]3O[C@]4(O)O[C@@H]([C@@H](O)[C@@]2(N1)[C@@H]4O)[C@]3(O)CO				inhibition [3]: 64%
Cc1ccccc1SC[C@@H](C)CN[C@@H]1COc2ccccc2SC1	14	11		
CC(C)c1cccc(SC[C@@H](C)CN[C@@H]2COc3ccccc3SC2)c1O	46	38		
COc1cccc(SC[C@@H](C)CN[C@@H]2COc3ccccc3SC2)c1N	18	13	21	
Cc1cccc(SC[C@@H](C)CN[C@@H]2COc3ccccc3SC2)c1O	87	73	70	Activity [5]: inactive; Activity [6]: -1.6 dyn.s.cm'-5.10'4; Activity [7]: Active; Activity [8]: 0.1 bpm; Activity [9]: inactive; Activity [10]: -5.9 mmHg; Activity [11]: Active; Activity [12]: inactive; Activity [13]: 3.5%
CC(C)c1ccc(C(=O)N=C(N)N)cc1S(C)(=O)=O [CARIPORIDE]			6	Activity [7]: Active; Activity [14]: 6.8%; Activity [11]: Active
Cc1cccc(SC[C@@H](C)CN[C@@H]2COc3ccccc3SC2)c1N	26	26	35	
C[C@@H](CN[C@@H]1COc2ccccc2SC1)CSc1cccc(N)c1O	19	11		
C[C@@H](CN[C@@H]1COc2ccccc2SC1)CSc1cccc(F)c1N	19	11	33	
Cc1cccc(SC[C@@H](C)CN[C@@H]2COc3ccccc3SC2)c1CO	58	45	31	
CCc1cccc(SC[C@@H](C)CN[C@@H]2COc3ccccc3SC2)c1O	56	56	13	
C[C@@H](CN[C@@H]1COc2ccccc2SC1)CSc1cccc2ccoc12	82	73	68	
COc1c(C)cccc1SC[C@@H](C)CN[C@@H]1COc2ccccc2SC1	32	28		
C[C@@H](CN[C@@H]1COc2ccccc2SC1)CSc1cccc(C(N)=O)c1O	65	59	43	
COc1cccc(SC[C@@H](C)CN[C@@H]2COc3ccccc3SC2)c1O	46	35	46	
C[C@@H](CN[C@@H]1COc2ccccc2SC1)CSc1cccc2c1OCC2	56	47	72	
CCOc1ccccc1SC[C@@H](C)CN[C@@H]1COc2ccccc2SC1	54	41		
C[C@@H](CN[C@@H]1COc2ccccc2SC1)CSc1cccc2ncoc12	26	16	84	
C[C@@H](CN[C@@H]1COc2ccccc2SC1)CSc1cccc2c1OCO2	54	32	22	
C[C@@H](CN[C@@H]1COc2ccccc2SC1)CSc1cccc2cn[nH]c12	44	34	73	
C[C@@H](CN[C@@H]1COc2ccccc2SC1)CSc1cccc(F)c1O	40	38	54	
COc1ccccc1SC[C@@H](C)CN[C@@H]1COc2ccccc2SC1			65	
